What all share (conditions): stereoisomer not certain
One test has as its target T1, UniProt Q8VGC6.
T1 sequence (whole entry): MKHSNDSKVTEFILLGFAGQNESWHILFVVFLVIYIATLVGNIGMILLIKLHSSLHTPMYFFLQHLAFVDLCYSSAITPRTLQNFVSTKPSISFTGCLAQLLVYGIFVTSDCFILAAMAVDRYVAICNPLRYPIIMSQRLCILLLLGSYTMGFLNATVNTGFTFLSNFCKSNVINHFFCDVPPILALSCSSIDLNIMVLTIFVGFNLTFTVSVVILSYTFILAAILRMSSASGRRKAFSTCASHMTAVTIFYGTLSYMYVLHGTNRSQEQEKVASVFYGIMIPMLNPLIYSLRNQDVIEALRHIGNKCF
In outline:
(§1)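 Assay methods differ from source to source, frequently being transient luciferase assays in mammalian cell lines. For each receptor–molecule pair, the label responsive (active) applies when the original authors judged the measured signal statistically different from baseline, and non-responsive (inactive) applies otherwise.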

For a further test, the target named is T2, UniProt Q8VGD7.
T2 sequence (whole entry): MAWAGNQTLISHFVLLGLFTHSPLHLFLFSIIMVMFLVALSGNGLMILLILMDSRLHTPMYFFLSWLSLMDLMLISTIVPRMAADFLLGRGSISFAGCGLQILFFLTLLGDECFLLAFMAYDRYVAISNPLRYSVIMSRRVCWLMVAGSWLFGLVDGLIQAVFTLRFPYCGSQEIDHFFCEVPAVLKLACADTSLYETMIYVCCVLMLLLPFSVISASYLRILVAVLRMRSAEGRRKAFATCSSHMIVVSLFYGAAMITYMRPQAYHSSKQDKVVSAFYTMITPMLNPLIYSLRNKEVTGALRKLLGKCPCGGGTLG
In a few lines: as §1

The target in a further test is T3, UniProt Q8VGH1.
T3 sequence (whole entry): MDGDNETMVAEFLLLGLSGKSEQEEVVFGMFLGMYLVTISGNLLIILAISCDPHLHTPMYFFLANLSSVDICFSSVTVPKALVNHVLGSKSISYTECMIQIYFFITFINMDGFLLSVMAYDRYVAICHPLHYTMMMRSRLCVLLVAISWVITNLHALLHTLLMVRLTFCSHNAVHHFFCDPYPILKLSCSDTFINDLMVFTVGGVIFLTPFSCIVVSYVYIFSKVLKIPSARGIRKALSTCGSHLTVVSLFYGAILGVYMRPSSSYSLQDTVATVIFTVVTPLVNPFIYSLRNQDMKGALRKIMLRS
In a few lines:
as §1

In a further test the target is T4, UniProt Q8VGJ1.
T4 sequence (whole entry): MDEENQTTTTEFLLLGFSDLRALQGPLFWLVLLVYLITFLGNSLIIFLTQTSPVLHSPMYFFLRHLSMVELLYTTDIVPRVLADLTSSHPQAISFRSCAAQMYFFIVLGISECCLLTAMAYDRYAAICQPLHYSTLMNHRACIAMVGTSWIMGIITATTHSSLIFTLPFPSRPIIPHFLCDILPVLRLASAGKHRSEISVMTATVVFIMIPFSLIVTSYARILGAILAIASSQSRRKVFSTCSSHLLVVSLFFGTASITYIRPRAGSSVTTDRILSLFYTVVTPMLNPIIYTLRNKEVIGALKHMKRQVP
In a few lines:
as §1

The target of another test is T5, UniProt Q8VGJ3.
T5 sequence (whole entry): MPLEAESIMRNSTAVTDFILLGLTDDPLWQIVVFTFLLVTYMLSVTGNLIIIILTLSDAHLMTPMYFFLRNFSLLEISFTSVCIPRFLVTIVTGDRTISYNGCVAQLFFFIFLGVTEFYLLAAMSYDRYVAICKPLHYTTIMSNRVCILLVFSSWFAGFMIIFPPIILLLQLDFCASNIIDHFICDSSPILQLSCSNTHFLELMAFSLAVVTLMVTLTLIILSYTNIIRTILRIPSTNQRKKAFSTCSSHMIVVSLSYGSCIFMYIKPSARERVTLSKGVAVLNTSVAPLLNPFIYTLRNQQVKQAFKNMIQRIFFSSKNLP
In outline: as §1

The target in another test is T6, UniProt Q8VGJ5.
T6 sequence (whole entry): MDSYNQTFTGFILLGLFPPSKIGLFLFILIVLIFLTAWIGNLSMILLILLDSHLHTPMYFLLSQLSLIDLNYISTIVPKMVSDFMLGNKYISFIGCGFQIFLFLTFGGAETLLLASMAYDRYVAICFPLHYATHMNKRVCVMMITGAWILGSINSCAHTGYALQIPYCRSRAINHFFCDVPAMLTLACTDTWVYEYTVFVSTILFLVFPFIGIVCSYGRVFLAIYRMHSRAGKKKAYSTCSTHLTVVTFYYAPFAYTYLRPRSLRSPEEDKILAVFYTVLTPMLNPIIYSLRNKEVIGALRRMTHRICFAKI
In outline: as §1

A further test concerns the target T7, UniProt Q8VGL0.
T7 sequence (whole entry): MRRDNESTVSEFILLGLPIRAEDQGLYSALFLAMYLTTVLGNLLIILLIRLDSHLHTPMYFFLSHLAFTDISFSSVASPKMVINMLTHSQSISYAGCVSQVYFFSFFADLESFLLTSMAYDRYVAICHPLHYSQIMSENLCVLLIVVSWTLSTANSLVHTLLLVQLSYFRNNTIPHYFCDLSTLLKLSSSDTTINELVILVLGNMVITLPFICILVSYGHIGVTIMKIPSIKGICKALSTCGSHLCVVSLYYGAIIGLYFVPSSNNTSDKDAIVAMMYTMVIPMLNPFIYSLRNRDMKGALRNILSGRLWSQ
In a few lines: as §1

For the next test, the target named is T8, UniProt Q8VGL7.
T8 sequence (whole entry): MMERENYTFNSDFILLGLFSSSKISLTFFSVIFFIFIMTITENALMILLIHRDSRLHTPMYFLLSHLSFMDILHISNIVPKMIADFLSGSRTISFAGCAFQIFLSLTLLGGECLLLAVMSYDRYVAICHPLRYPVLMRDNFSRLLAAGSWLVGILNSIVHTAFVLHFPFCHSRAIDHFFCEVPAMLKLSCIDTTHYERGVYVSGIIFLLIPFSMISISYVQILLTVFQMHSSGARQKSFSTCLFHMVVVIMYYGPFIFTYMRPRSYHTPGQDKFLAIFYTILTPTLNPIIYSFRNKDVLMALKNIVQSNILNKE
In a few lines:
as §1

For the next test, the target named is T9, UniProt Q8VGM2.
T9 sequence (whole entry): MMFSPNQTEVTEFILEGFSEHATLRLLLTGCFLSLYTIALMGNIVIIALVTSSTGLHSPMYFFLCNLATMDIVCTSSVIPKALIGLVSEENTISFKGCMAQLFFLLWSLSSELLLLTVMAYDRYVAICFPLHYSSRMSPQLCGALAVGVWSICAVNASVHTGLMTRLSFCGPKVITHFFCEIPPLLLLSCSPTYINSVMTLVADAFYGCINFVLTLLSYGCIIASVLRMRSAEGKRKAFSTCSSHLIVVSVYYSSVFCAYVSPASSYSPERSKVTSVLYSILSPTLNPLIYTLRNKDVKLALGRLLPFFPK
In a few lines:
as §1

The target of the next test is T10, UniProt Q8VGP6.
T10 sequence (whole entry): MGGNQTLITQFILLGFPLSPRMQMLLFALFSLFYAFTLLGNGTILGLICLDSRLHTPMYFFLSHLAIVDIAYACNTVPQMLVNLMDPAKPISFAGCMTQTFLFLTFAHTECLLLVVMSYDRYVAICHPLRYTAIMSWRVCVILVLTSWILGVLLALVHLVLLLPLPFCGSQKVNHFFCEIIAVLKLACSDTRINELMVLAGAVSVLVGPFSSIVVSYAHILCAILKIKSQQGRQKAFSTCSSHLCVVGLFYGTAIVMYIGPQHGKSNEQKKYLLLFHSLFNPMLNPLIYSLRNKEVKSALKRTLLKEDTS
In outline:
as §1

A further test concerns the target T11, UniProt Q8VGQ3.
T11 sequence (whole entry): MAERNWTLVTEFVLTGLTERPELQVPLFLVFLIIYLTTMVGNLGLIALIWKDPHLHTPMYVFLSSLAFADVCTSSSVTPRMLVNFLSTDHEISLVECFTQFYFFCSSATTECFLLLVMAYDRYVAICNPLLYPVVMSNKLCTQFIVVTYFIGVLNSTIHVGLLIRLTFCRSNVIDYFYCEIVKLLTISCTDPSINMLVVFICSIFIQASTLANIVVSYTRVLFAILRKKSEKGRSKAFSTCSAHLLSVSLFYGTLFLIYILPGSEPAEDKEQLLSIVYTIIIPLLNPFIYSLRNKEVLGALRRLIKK
In outline: as §1

Another test has as its target T12, UniProt Q8VGT4.
T12 sequence (whole entry): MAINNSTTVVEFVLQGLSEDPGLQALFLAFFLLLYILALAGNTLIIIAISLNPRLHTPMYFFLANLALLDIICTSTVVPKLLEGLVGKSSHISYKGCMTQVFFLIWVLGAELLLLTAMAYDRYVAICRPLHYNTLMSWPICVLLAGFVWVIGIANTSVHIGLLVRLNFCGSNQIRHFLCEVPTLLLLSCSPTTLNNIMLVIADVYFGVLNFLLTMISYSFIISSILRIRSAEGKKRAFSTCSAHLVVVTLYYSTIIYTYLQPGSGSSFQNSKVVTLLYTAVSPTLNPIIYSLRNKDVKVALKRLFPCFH
In a few lines: as §1

In another test the target is T13, UniProt Q8VGU3.
T13 sequence (whole entry): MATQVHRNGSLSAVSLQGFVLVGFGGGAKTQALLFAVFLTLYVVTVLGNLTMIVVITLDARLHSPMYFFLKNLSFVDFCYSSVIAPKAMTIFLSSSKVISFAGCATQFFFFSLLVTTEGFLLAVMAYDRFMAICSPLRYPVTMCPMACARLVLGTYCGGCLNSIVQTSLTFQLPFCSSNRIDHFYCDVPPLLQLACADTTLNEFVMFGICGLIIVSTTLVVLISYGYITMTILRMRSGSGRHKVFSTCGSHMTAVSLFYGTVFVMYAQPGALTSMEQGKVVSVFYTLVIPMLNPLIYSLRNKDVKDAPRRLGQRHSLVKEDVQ
In outline:
as §1

Another test has as its target T14, UniProt Q8VGV1.
T14 sequence (whole entry): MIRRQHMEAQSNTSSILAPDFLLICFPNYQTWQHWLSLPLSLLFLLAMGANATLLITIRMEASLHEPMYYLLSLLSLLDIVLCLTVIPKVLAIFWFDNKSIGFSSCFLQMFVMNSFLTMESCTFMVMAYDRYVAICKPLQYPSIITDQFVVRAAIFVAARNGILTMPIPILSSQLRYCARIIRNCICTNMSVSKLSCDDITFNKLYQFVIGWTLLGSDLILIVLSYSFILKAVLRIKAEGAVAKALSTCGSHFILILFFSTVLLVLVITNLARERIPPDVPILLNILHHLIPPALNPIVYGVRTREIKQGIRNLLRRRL
In a few lines:
as §1

The target of the next test is T15, UniProt Q8VGV7.
T15 sequence (whole entry): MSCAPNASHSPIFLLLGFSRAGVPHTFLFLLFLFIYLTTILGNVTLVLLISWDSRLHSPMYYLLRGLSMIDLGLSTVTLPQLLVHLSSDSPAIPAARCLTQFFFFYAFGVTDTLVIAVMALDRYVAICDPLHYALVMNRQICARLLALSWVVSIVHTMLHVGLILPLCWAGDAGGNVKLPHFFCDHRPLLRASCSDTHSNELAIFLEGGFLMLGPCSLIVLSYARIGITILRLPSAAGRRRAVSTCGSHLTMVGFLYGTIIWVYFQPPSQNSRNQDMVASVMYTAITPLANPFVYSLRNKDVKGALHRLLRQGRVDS
In a few lines:
as §1

The target in the next test is T16, UniProt Q8VGW5.
T16 sequence (whole entry): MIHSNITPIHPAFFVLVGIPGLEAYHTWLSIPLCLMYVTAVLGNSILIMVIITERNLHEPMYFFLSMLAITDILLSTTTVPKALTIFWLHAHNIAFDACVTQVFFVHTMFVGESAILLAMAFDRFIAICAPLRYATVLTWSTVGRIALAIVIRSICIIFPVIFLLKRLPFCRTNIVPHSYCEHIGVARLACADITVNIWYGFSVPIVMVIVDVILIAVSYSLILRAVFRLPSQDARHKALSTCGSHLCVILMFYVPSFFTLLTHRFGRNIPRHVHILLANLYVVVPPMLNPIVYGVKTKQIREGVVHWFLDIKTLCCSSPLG
In a few lines:
as §1

In a further test the target is T17, UniProt Q8VGX3.
T17 sequence (whole entry): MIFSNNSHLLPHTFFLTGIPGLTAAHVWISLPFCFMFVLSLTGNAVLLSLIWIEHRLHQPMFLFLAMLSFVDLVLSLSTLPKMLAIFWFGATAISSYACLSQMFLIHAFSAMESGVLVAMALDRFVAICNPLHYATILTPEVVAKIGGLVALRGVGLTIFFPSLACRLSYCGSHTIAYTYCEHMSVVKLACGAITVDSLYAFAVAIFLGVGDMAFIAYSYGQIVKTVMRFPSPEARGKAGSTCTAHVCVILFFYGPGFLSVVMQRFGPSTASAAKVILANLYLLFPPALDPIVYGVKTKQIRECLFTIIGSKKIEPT
In outline:
as §1

A further test deals with T18, UniProt Q8VGX5.
T18 sequence (whole entry): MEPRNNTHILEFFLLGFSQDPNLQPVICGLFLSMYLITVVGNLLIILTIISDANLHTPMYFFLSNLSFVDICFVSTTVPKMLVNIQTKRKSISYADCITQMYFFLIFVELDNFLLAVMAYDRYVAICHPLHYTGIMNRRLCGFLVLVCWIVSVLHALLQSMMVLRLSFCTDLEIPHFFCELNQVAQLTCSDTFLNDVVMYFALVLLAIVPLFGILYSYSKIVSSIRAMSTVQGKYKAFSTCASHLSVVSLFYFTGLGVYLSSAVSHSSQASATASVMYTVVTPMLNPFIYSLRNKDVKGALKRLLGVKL
In outline: as §1

Consider `CCCCCCCCO`, for which the “odorant receptor agonist call” value with UniProt Q8VGC6 and with UniProt Q8VGP6 was “active” each time. The “odorant receptor agonist call” value with UniProt Q8VGD7, with UniProt Q8VGH1, in the test with UniProt Q8VGJ1, in the test with UniProt Q8VGJ3, with UniProt Q8VGJ5 and with UniProt Q8VGL0 was “inactive” throughout. Further, the “odorant receptor agonist call” value in the test with UniProt Q8VGL7, with UniProt Q8VGM2, with UniProt Q8VGQ3, with UniProt Q8VGT4, with UniProt Q8VGU3 and with UniProt Q8VGV1 was “inactive” each time. The “odorant receptor agonist call” value with UniProt Q8VGV7, in the test with UniProt Q8VGW5, in the test with UniProt Q8VGX3 and with UniProt Q8VGX5 was “inactive” in each case.
